Bioassay records (PubChem)
Apaf-1 inh: inhibitors of human Apaf-1 apoptosome, primary screen, biochemical, DEVD-Rh110 fluorescence, uHTS; inhibition, % at 20 µM; reconstituted apoptosome caspase-3 activity; Apoptotic protease-activating factor 1 (Homo sapiens), O14727; 330,000 tested, 0.71% active; active means inhibition of at least 40% at 20 µM
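Material: reconstituted apoptosome with Apaf-1, cytochrome c, caspase-9, procaspase-3, dATP; medium: pH 7.5 Hepes buffer with CHAPS, BSA, DTT; also added: cytochrome c and DEVD-Rh110 substrate; timing: 30 min plus 50 min, RT; signal: Rh110 fluorescence intensity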
PAFAH2 inh: PAFAH2 enzyme inhibitors, primary screen, biochemical, fluorescence polarization, human; Platelet-activating factor acetylhydrolase 2, cytoplasmic (Homo sapiens), Q99487; recombinant PAFAH2, FP-rhodamine activity probe; inhibition, % at 3.39 µM; 340,000 tested, 0.99% active;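 active means inhibition above the mean over all tested compounds plus 3 SD, cut at about 30% in these data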;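 further: inhibitors block probe labeling of enzyme so polarization drops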
TDP2 inh: human TDP2 enzyme inhibitors, primary screen, biochemical, epi absorbance, recombinant enzyme; 370,000 tested, 0.34% active; Tyrosyl-DNA phosphodiesterase 2 (Homo sapiens), O95551; inhibition, % at 12.8 µM; T5PNP hydrolysis, p-nitrophenol absorbance 415 nm; AID 720702, 2013;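 active means inhibition above the mean of all tested compounds plus 3 SD, set per campaign, cut at about 25% in these data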
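System – recombinant human TDP2 · Amount – 120 nM TDP2 per well · Buffer or medium – Mg2+-containing Tris-HCl buffer, pH 7.5 · Reagent – T5PNP substrate, 5 mM · Dosing – 12.8 µM single point, 1% DMSO · Incubation – 2 h at 37 °C · Measured by – epi absorbance · Read-out basis – percent inhibition · Benchmarks – high control without enzyme, low control DMSO plus TDP2 · Repeats – singlicate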
PAFAH1B2 FP inh: PAFAH1B2 enzyme inhibitors, primary screen, biochemical, fluorescence polarization, human; Platelet-activating factor acetylhydrolase IB subunit alpha2 (Homo sapiens), P68402; recombinant PAFAH1B2, FP-rhodamine activity probe; inhibition, % at 3.39 µM; 340,000 tested, 1.2% active;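 active means inhibition above the mean of all tested compounds plus 3 SD, cut at about 24% in these data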
Target sequence (P68402 whole entry, looked up): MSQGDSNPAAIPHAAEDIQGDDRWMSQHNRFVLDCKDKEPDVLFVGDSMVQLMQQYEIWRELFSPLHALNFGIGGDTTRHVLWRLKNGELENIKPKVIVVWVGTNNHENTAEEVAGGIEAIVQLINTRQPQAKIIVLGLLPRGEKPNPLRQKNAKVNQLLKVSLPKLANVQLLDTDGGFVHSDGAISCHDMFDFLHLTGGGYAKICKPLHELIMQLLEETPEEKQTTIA
PAFAH1B3 FP inh: PAFAH1B3 enzyme inhibitors, primary screen, biochemical, fluorescence polarization, human. Platelet-activating factor acetylhydrolase IB subunit alpha1 (Homo sapiens), Q15102. recombinant PAFAH1B3, FP-rhodamine probe. inhibition, % at 3.39 µM. 340,000 tested, 0.28% active;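 active means inhibition above the screen-wide average of all tested compounds plus 3 SD, cut at about 25% in these data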
Target sequence (Q15102 whole entry, looked up): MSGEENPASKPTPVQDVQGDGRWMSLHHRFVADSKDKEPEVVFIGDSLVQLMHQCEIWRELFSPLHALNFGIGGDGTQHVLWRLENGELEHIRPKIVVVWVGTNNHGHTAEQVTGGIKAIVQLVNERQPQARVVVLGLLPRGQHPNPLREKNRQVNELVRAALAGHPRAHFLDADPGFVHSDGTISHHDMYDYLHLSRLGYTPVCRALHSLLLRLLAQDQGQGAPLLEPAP
Large screens that a line does not name were inactive. Compounds with a hit are over-represented: about 2.3% of the library has one in this group of screens.

Oc1ccc(C2=Nn3c(nnc3-c3ccco3)SC2)cc1O	PAFAH2 inh 49, PAFAH1B2 FP inh 29, PAFAH1B3 FP inh 50
CC1CCN(c2c3c(nc4ncnn24)CCCC3)CC1	none (no result: Apaf-1 inh, PAFAH2 inh, PAFAH1B2 FP inh, PAFAH1B3 FP inh)
CCCCOc1ccc(CNC(=O)NS(=O)(=O)c2ccc(OCC(C)C)cc2)cc1	PAFAH1B2 FP inh 59
O=C(COC(=O)c1ccc2ccccc2c1O)NCc1ccccc1	none
O=C(c1cc(O)c(O)c([N+](=O)[O-])c1)c1ccccc1F	PAFAH2 inh 68, PAFAH1B3 FP inh 29
COc1ccc2c3c(cccc13)OC2=O	none
CC(C)C(NC(=O)OCc1ccccc1)C(=O)OCC(=O)N1CCCCC1 (stereo not drawn)	none
CC1CCc2[nH]c3ccc(C(=O)N(C)CC(=O)Nc4ccccc4Br)cc3c2C1 (stereo not drawn)	none
COc1ccc(CNc2nc3nc(C)c(Cl)c(=O)n3[nH]2)cc1OC	none
O=C(CSCc1ccc(Br)cc1)N1CCCC1	PAFAH1B2 FP inh 28.9
Cc1cnc(SCc2ccc(Cl)cc2Cl)[nH]c1=O	PAFAH1B2 FP inh 27.4
Cc1ccc(S(=O)(=O)N(CC(=O)NC2CCC(C)CC2)c2cc(C)cc(C)c2)cc1 (stereo not drawn)	none (no result: Apaf-1 inh, PAFAH2 inh, PAFAH1B2 FP inh, PAFAH1B3 FP inh)
Oc1c(Br)cc(/C=N/n2c(-c3ccccc3)n[nH]c2=S)c(O)c1Br	PAFAH2 inh 45.4, PAFAH1B3 FP inh 28.3 (no result: Apaf-1 inh, TDP2 inh)
COc1cccc(C2c3c(ncn(-c4ccccc4)c3=N)Oc3ccc4ccccc4c32)c1OC (stereo not drawn)	none (no result: Apaf-1 inh, PAFAH2 inh, PAFAH1B2 FP inh, PAFAH1B3 FP inh)
N#CC1=C(S)N(c2ccccc2)C(c2ccc(-c3ccc(Cl)c(Cl)c3)o2)NC1=O (stereo not drawn)	TDP2 inh 26
C[C@@H]1COC(=O)[C@@H](Cc2ccc(F)cc2)C/C=C\C[C@@H](CC(=O)N[C@H](CO)Cc2ccccc2)C(=O)N1	none
C=CCOC(=O)N[C@@H](c1cccc(OC)c1)[C@@H](C)/C=C/CC(=O)O	none (no result: Apaf-1 inh, PAFAH2 inh, PAFAH1B2 FP inh, PAFAH1B3 FP inh)
Cc1ccc(C(=O)Nc2ncc(Cc3ccc(F)cc3)s2)o1	PAFAH1B2 FP inh 28
O=S(=O)(Nc1nc(-c2sccc2Cl)cs1)c1cc(Cl)ccc1Cl	PAFAH2 inh 42 (no result: TDP2 inh)
O=S1(=O)c2ccc(Br)cc2OC[C@H](Cc2ccccc2)N1Cc1cn(Cc2ccc(Cl)cc2)nn1	none (no result: Apaf-1 inh, PAFAH2 inh, PAFAH1B2 FP inh, PAFAH1B3 FP inh)
O=C(C[C@@H]1C/C=C\C[C@@H](Cc2ccc(F)cc2)C(=O)OCCNC1=O)N[C@H](CO)Cc1ccccc1	PAFAH1B2 FP inh 27
Cc1ccc(S(=O)(=O)NCCCCCC(=O)NCCc2ccccc2)cc1	PAFAH1B2 FP inh 30
CC(C)(C)[C@H]1COC(=O)[C@@H](Cc2ccc(F)cc2)CC/C=C/C[C@@H](CC(=O)N[C@H](CO)Cc2ccccc2)C(=O)N1	PAFAH1B2 FP inh 31
CC1Cc2ccccc2N1S(=O)(=O)c1cccc(C(=O)NCc2ccco2)c1 (stereo not drawn)	none
O=C(COC(=O)c1cccc(Oc2ccccc2)c1)NCc1ccco1	PAFAH2 inh 36
Cc1nnc(SCc2ccc(Cl)cc2Cl)[nH]c1=O	PAFAH1B2 FP inh 27.4
Oc1ccc(Br)cc1/C=N/n1c(COc2ccccc2)n[nH]c1=S	PAFAH1B2 FP inh 27.6
O=C(C[C@H]1C/C=C\C[C@@H](Cc2ccc(F)cc2)C(=O)OC[C@H]2CCCN2C1=O)N[C@H](CO)Cc1ccccc1	PAFAH1B2 FP inh 28
O=S(=O)(NCCc1ccccc1)c1ccc(Br)cc1	PAFAH1B2 FP inh 28
COC(=O)[C@]12C[C@H](CC(=O)NCCCN3CCCC3=O)C(=O)N(Cc3ccco3)C1=C[C@H](COCc1ccccc1)O[C@@H]2C	none (no result: Apaf-1 inh, PAFAH2 inh, PAFAH1B2 FP inh, PAFAH1B3 FP inh)
CCn1c2ccccc2c2cc(NC(=O)COC(=O)c3cccc(F)c3F)ccc21	none (no result: Apaf-1 inh, PAFAH2 inh, PAFAH1B2 FP inh, PAFAH1B3 FP inh)
O=C(NC1CCCCN(Cc2ccc(Cl)cc2)C1=O)c1cccs1 (stereo not drawn)	none (no result: Apaf-1 inh, PAFAH2 inh, PAFAH1B2 FP inh, PAFAH1B3 FP inh)
CCN(CC(=O)Nc1ccc(OC)cc1)C(=O)c1ccc2c(=O)n3c(nc2c1)CCC3	none
CCNCc1ccccc1OCc1ccccc1	none
COc1cccc2c1NC(C(=O)O)C1CC=CC21 (stereo not drawn)	PAFAH2 inh 48, PAFAH1B2 FP inh 30 (no result: TDP2 inh)
COc1ccc(S(=O)(=O)Nc2ccc3c(c2)C(=O)N([C@@H](C)CO)C[C@H](C)[C@H](CN(C)S(=O)(=O)c2ccc(F)cc2)O3)cc1	PAFAH1B2 FP inh 39.0
Cc1c(Br)c(O)c(Br)c(O)c1/C=N/n1c(-c2ccccc2)n[nH]c1=S	PAFAH1B3 FP inh 34.8 (no result: TDP2 inh)
C[C@]12c3[nH]c4ccc(Cl)cc4c3CCN1C(=O)[C@@H](CC(=O)NCCCn1ccnc1)C[C@@H]2C(=O)N1CCCCC1	none
Cc1nn(-c2ccccc2)c(Cl)c1CN(C(=O)CCl)c1ccc(Cl)cc1	PAFAH1B2 FP inh 41 (no result: Apaf-1 inh)
COc1ccc(COC(=O)c2cccc(S(=O)(=O)N3CCN(C(C)=O)CC3)c2)cc1	none
CC(C)(C)[C@H]1COC(=O)[C@@H](Cc2ccc(F)cc2)CC/C=C/C[C@@H](CC(=O)N[C@@H](CO)Cc2ccccc2)C(=O)N1	PAFAH1B2 FP inh 27
Cc1cc(=O)[nH]c(SCc2ccc(Cl)cc2Cl)n1	PAFAH1B2 FP inh 29.2
C[C@@H]1C[C@H]2[C@@H](Cc3ccccc3)C(=O)N3[C@H](c4ccccc4)[C@H](C)C[C@H]3[C@@H](Cc3ccccc3)C(=O)N2[C@@H]1c1ccccc1	none (no result: Apaf-1 inh, PAFAH2 inh, PAFAH1B2 FP inh, PAFAH1B3 FP inh)
CCCC(=O)N1CCC(NS(=O)(=O)c2ccc3c(c2)CCN3C(C)=O)CC1	none (no result: Apaf-1 inh, PAFAH2 inh, PAFAH1B2 FP inh, PAFAH1B3 FP inh)
CC(C)CNC(=O)OCc1cn(Cc2cccc(F)c2)nn1	none (no result: Apaf-1 inh, PAFAH2 inh, PAFAH1B2 FP inh, PAFAH1B3 FP inh)
